Test results reported in paper PMC4196715 (American journal of transplantation : official journal of …, 2014).
Where two headings read alike, the source gives them in different places.

Columns and labels:
[1] = Pharmacokinetics after i.p. administration; assay type: in vivo, mice; settings: for AUC 0-infinity / Apparent volume of distribution / Disposition rate constant: i.p., AZD8055 10 mg/kg plasma, RAPA 1 mg/kg whole blood; for concentration at 8 h: 10 mg/kg; for half-life: plasma (AZD8055), whole blood (RAPA), ip
[2] = tested on: B6 CD3+ T cells (CD4+ and CD8+ T cell proliferation); assay: T cell proliferation by CFSE dilution after anti-CD3/CD28 bead stimulation; assay type: cell-based, mouse
Method in brief: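 B6 CD3+ T cells were isolated by negative selection and CFSE-labelled. 1×10^5 cells were stimulated with 2.5×10^4 CD3/CD28 Dynabeads for 5 days. Test compound (10 mM DMSO stock) was added at the start of culture, from 1.95 to 1000 nM. CFSE dilution was gated on CD4+ or CD8+ cells and expressed as percent suppression versus stimulated cells without inhibitor. n=3–4 experiments; means ± SD; t tests.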

Renal function = assay type: in vivo, mouse; settings: after 10 days of treatment
Method in brief: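 B6 recipients of BALB/c heterotopic heart grafts were given test compound at 10 mg/kg twice daily i.p. (days 2–11) in PBS with 0.02% Tween 80 and 0.26% polyethylene glycol. Serum creatinine was measured after 10 days of treatment, n=4.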

[3] = oral dosing, Phase I; cited from earlier work
[4] = tested on: splenic CD4+ and CD8+ T cells of heart graft recipients; assay type: in vivo, mouse; settings: for CD4+ T cell IFNγ production enhanced by transplantation / CD8+ T cell IFNγ production enhanced by transplantation: splenocytes, day 10–11 post-transplant
[5] = mice, oral administration; cited from earlier work
[6] = ref Dr. A.D. McCormick, Astrazeneca, UK, personal communication; cited from earlier work
[7] = tested on: BALB/c to B6 cardiac allograft model; assay type: in vivo, mouse; settings: for graft histology on days 10–11: H&E, no-IS grafts showed severe cellular rejection; for Foxp3 mRNA expression in allografts: PCR, RAPA being superior to AZD8055; for enhancement of graft-infiltrating Foxp3+ Treg: immunoperoxidase staining of allograft, vs no IS
[8] = i.v. administration, B6 mice; cited from earlier work

| SMILES | AUC 0-infinity [1] | Apparent volume of distribution [1] | Disposition rate constant [1] | half-life ([1]; mouse) | CD4+ T cell IFNγ production enhanced by transplantation [4] | CD8+ T cell IFNγ production enhanced by transplantation [4] | graft histology on days 10–11 [7] | Foxp3 mRNA expression in allografts [7] | enhancement of graft-infiltrating Foxp3+ Treg [7] | also measured |
| --- | --- | --- | --- | --- | --- | --- | --- | --- | --- | --- |
| COc1ccc(-c2ccc3c(N4CCOC[C@@H]4C)nc(N4CCOC[C@@H]4C)nc3n2)cc1CO [AZD8055, (5-{2,4-Bis[(3S)-3-methylmorpholin-4-yl]pyrido[2,3-d]pyrimidin-7-yl}-2-methoxyphenyl) methanol] | 26.2 µg/mL/h | 37 mL | 0.205 h⁻¹ | 3.4 h | reaching the same levels as in naïve mice | inhibited completely | comparatively mild mononuclear cell infiltrate | increased | 7–10 fold | concentration at 8 h ([1]; mouse, in vivo): 200 nM; concentration at 8 h ([1]; mouse, plasma, intraperitoneal): ≥ 200 nM; concentrations at which AZD8055 surpassed the ability of RAPA to inhibit T cell proliferation ([2]; CD4+ and CD8+ T cells, CD3/CD28 beads, 5 days): ≥ 200 nM; concentration dependence of inhibition of T cell proliferation ([2]; concentrations tested between 1.95 nM and 1000 nM): dose-related inhibitory effect; adverse effects on renal function (Renal function): No adverse effects; serum creatinine levels (Renal function; n=4): 0.2 mg/dL; half-life in humans [3]: approximately 2 h; percentage of IFN-producing CD4+ and CD8+ T cells compared with animals given RAPA ([4]; day 20 post-transplant, not sustained at day 80): higher; half-life [5]: approximately 2 h; fraction in plasma bound to plasma protein [6]: approximately 95% |
| CO[C@H]1C[C@@H]2CC[C@@H](C)[C@@](O)(O2)C(=O)C(=O)N2CCCC[C@H]2C(=O)O[C@H]([C@H](C)C[C@@H]2CC[C@@H](O)[C@H](OC)C2)CC(=O)[C@H](C)/C=C(\C)[C@@H](O)[C@@H](OC)C(=O)[C@H](C)C[C@H](C)/C=C/C=C/C=C/1C [RAPA, rapamycin] | 1.93 µg/mL/h | 74 mL | 0.141 h⁻¹ | 4.9 h | more effective inhibition | inhibited completely | comparatively mild mononuclear cell infiltrate | increased | 7–10 fold | concentration at 24 h ([1]; mouse, whole blood, intraperitoneal, 1 mg/kg): > 10 nM; half-life [8]: 6.4 h; recipients with long-term graft survival (>80 days) ([7]; 10-day course, AZD8055 10 mg/kg twice daily i.p., RAPA 1 mg/kg/day i.p.): fifty |
